Laboratory results: ChEMBL document CHEMBL4513216, “Probing the Open Global Health Chemical Diversity Library for Multistage-Active Starting Points for Next-Generation Antimalarials” (ACS Infect Dis, 2020)

experiment: Toxicity liver stage against HepG2, at 10uM; format: cell-based; set-up: test concentration 10 uM, cell line HepG2-A16-CD81EGFP; settings: human, HepG2-A16-CD81EGFP cells; read-out: INHIBITION
In short: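 Uninfected HepG2-A16-CD81EGFP cells, 3 × 10^3 per well, 1536-well, plated on prespotted compound at 10 μM final, parasite-free screening media added to match infected plates; puromycin 10 μM positive, DMSO 0.5% negative; run in parallel with 48 h PbLuc assay at 37 °C, 5% CO2; viability by CellTiter-Glo luminescence, normalized to controls.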

Row | Structure (SMILES) | cytotoxicity at 10 µM
1 | CN1CCN(C[C@H]2OC[C@@H]3CCN(Cc4ccsc4)C[C@@H]32)CC1 | -2.19%
2 | COCCCn1ccnc1-c1cnc(OC)nc1 | -13.6%
3 | CN1CC(=O)N(c2cnn(C)c2)CC12CCN(Cc1cccnc1)C2 (stereo unspecified) | -1.69%
4 | COc1cc(OC)cc(C2CCN(CC(=O)NCC(F)(F)F)C2)c1 (stereo unspecified) | 2.29%
5 | Cc1ccccc1CN(C)CC(O)COCc1ccccc1Cl (stereo unspecified) | 8.49%
6 | COCc1ccccc1NC(=O)[C@@H]1CCCN1C(=O)c1ccco1 | -6.34%
7 | O=S(=O)(Cc1ccc(F)c(Cl)c1)NC(CO)c1ccco1 (stereo unspecified) | -3.49%
8 | CC(C)c1cc(=O)[nH]c(-n2nc(C3CC3)cc2N)n1 | 33.9%
9 | COc1ccc(CN2CC[C@H](O)[C@@H]2Cc2cnn(C)c2)cc1 | -81.7%
10 | CCN(C(=O)NCCc1ccccc1Cl)C(C)CS(C)(=O)=O (stereo unspecified) | 8.83%
11 | CCN(CC1CCOC1)C(=O)c1cc(Cl)c2c(c1)OCO2 (stereo unspecified) | 8.88%
12 | CN(C)C(=O)c1nn(C)c2c1CN(Cc1ccc(F)cc1)C2 | -9.88%
13 | O=C1CC[C@H]2CN(c3ncc(F)cn3)CC[C@H]2N1CCc1ccccn1 | 4.83%
14 | N#Cc1ccc(CN2CCC(CCc3ccc(O)cc3)CC2)cc1 | 38.8%
15 | COC(=O)CCc1c(C)nc2cc(O)nn2c1C | -7.18%
16 | CC(C)(C)n1ncc(NCc2ccccc2)c(Cl)c1=O | 55.8%
17 | Cc1c(C(=O)NCC2CCN(Cc3ccco3)C2)[nH]c2ccccc12 (stereo unspecified) | 6.32%
18 | CN(CC(=O)N1CCCC1c1cnn(C)c1)Cc1ccccc1 (stereo unspecified) | -4.38%
19 | COCC(=O)N1CCCn2c(CN3CCCCC3)nnc2C1 | -15.8%
20 | CC(NC(=O)COc1ccc(F)cc1)c1nnc2n1CCCCC2 (stereo unspecified) | -8.99%
21 | CCN(C)S(=O)(=O)NC(C)c1cnc(N(C)C2CCCCC2)nc1C (stereo unspecified) | -123%
22 | CCOCC(=O)N1CCC2(CC1)CC(c1ccccc1)CO2 (stereo unspecified) | -113%
23 | Cc1cc(-c2cnc(N3CCC(O)CC3)nc2C(C)C)on1 | 66.4%

Row | Structure (SMILES) | cytotoxicity at 10 µM
24 | Cc1csc2nc3n(c(=O)c12)CCN(Cc1c[nH]cn1)CC3 | -18.8%
25 | COc1cccc(C(=O)NCc2ccccc2S(=O)(=O)N(C)C)c1 | -5.52%
26 | CC(=O)c1ccc(N2CCCC(CO)(Cc3ccccc3C)C2)nc1 (stereo unspecified) | 10.1%
27 | COc1cccc(CCNC(=O)CN2CCN(C)CC2C)c1 (stereo unspecified) | -16.7%
28 | O=C(NCC1CCS(=O)(=O)C1)N(Cc1ccco1)C1CC1 (stereo unspecified) | -136%
29 | Cc1nnc2n1CCN(C(=O)c1cc(Cl)c[nH]1)C2 | -5.87%
30 | OC1(CN2CCCC2)CCCN(Cc2cnc(-c3ccccc3)nc2)C1 (stereo unspecified) | -11.9%
31 | COc1ccnc(N2CCCN(C(=O)Cc3ccc(C)s3)CC2)n1 | -2.12%
32 | COc1ccc(NC(=O)C2CC(=O)n3cnnc3S2)cc1 (stereo unspecified) | 1.64%
33 | CC(C)c1cccc(-n2cc(O)c(C(N)=O)n2)c1 | -5.93%
34 | CSc1ccc(C(C(=O)O)N2CCOCC2)cc1 (stereo unspecified) | 0.324%
35 | CC(C)(C)c1cnc(CN(Cc2cccnc2)CC2CCCO2)o1 (stereo unspecified) | 5.82%
36 | Cc1cc(OCC(=O)NS(=O)(=O)c2c(C)noc2C)ccc1Cl | -2.07%
37 | CCN(C)c1ccc(CNS(=O)(=O)CC2CCCO2)cc1F (stereo unspecified) | 11.9%
38 | CC(C)(C)c1csc(CN2CCN(S(=O)(=O)c3cccnc3)CC2)n1 | 3.21%
39 | Cc1cc(C)n(CC2CCCCN2CC(=O)Nc2c(C)n[nH]c2C)n1 (stereo unspecified) | -1.92%
40 | O=C(Cc1ccsc1)N1C[C@H]2CCC[C@@]2(COCc2ccccn2)C1 | -102%
41 | CCS(=O)(=O)N1CCN(CCOC)c2ncccc2C1 | 4.37%
42 | COC(=O)N1CCc2ccccc2C1C(=O)NCc1ccccn1 (stereo unspecified) | -3.01%
43 | Cc1noc2ncc(C(=O)NCC3CCN(C(C)C)C3)cc12 (stereo unspecified) | -12.4%
44 | Cc1cc(CN2C[C@@H]3CC[C@H]2CN(Cc2c(C)noc2C)C3)ccc1F | -6.74%
45 | COc1ccc(CNC(=O)Cc2csc(C(C)=O)c2)cc1 | 4.95%
46 | Cc1nc(CN2CCC(C(=O)O)(n3ccc(-c4ccco4)n3)CC2)co1 | -12.1%

Row | Structure (SMILES) | cytotoxicity at 10 µM
47 | O=C(C1CC=CC1)N1CC[C@H]2[C@@H]1CCC(=O)N2c1ccccc1 | 8.88%
48 | O=C(c1cc(F)cc2[nH]cnc12)N1CCCC1Cn1cccn1 (stereo unspecified) | 7.39%
49 | Cc1cc(CNC(=O)CCc2ccc(S(N)(=O)=O)cc2)no1 | 7.81%
50 | CCN1C[C@H]2CCN(C(=O)C3CCCO3)CC[C@H]2S1(=O)=O (stereo partly specified) | 18%
51 | CCN(Cc1cccc(-c2ccncc2)c1)S(N)(=O)=O | -12.6%
52 | O=C(CCn1cncn1)NCC1CCOC1 (stereo unspecified) | -43.4%
53 | Cc1ccc(O)c(C(=O)NCCCS(=O)(=O)Cc2ccccc2)c1 | 33.6%
54 | OC1CCN(c2ccc(CNc3nc4ccccc4s3)cc2F)CC1 | 1.71%
55 | CCn1cnnc1CNC(=O)NCC(C(C)C)N1CCOCC1 (stereo unspecified) | 13.5%
56 | CCN1C(=O)CC(c2ccccc2)C12CCN(c1ncc(C)cn1)CC2 (stereo unspecified) | -2.6%
57 | CN1CCC(N[C@@H]2CO[C@H](CNC(=O)c3cccs3)[C@H]2O)CC1 | -0.376%
58 | Cc1cc(C)n(CC2CCCN2CCc2ccccn2)n1 (stereo unspecified) | -8.01%
59 | CCC(=O)N1CCCN(C(=O)C2SCCc3sccc32)CC1 (stereo unspecified) | -8.98%
60 | CS(=O)(=O)Nc1cccc(C(=O)Nc2ccc3c(c2)C(=O)NC3)c1 | 5.91%
61 | O=C(NCc1ccc(F)cc1)NCC1(N2CCOCC2)CCSC1 (stereo unspecified) | 1.84%
62 | CC(C)CCN1CCN(Cc2nc(C3CC3)no2)CC1 | -8.77%
63 | Cc1cc(C(=O)N2CCCC(n3cncn3)C2)no1 (stereo unspecified) | -9.98%
64 | CN(Cc1cccc(OC(F)(F)F)c1)C(=O)c1ccncc1F | 3.76%
65 | Cc1nc(O)cc(CCNC(=O)c2ccc(CN3CCCCC3)cc2)n1 | 8.61%
66 | COc1ccc(C(=O)Nc2cc(CC(C)C)nn2C)cc1 | -10.6%
67 | N[C@H]1CCCN(S(=O)(=O)c2ccc(C(=O)NCC(F)F)cc2)C1 | -0.566%
68 | CCc1ccc(CNc2ccccc2CN2CCC(O)CC2)o1 | 4.34%
69 | Cc1cc(C(F)F)nn1C(C)C(=O)NCc1nccn1C (stereo unspecified) | 4.86%

Row | Structure (SMILES) | cytotoxicity at 10 µM
70 | Cc1ccsc1C(=O)Nc1cc(Br)c(=O)n(C)c1 | -15.1%
71 | Cc1cc(C)n(CC2CN(Cc3nnsc3Cl)CCO2)n1 (stereo unspecified) | 1.46%
72 | CC(C)N1CCCCC1CCn1cnc2cc(C(F)(F)F)ccc2c1=O (stereo unspecified) | -5.98%
73 | c1coc(CN2CCC3(CC2)CC(N2CCCC2)CO3)c1 (stereo unspecified) | -11.9%
74 | CCOC(=O)CCn1cnc2onc(-c3ccc(OC)cc3)c2c1=O | 18.8%
75 | COCCC(=O)Nc1cc(CC(C)(C)C)n[nH]1 | 3.97%
76 | c1cncc(NCCNC2CSCCSC2)c1 | 15.8%
77 | O=C([C@@H]1C[C@@H]2CCN(Cc3ccc4c(c3)OCO4)C[C@@H]2O1)N1CCCC1 | -2.46%
78 | CC1CCN(CCNC(=O)c2sccc2C2CC2)CC1 | -144%
79 | c1ccc(C2CCCN2Cc2nnnn2C2CC2)cc1 (stereo unspecified) | -5.04%
80 | Fc1cccc(N2CCCC3(CN(Cc4ccncc4)CCO3)C2)c1 (stereo unspecified) | 8.98%
81 | Cc1cccc(CN2CCCC23CCNC3)n1 (stereo unspecified) | 4.82%
82 | COC(=O)CNC(=O)CSCc1nc(O)c2c(C)c(C)sc2n1 | 0.562%
83 | CN1C(=O)C2(CCN(C(=O)c3ccccc3)CC2)c2cccc(F)c21 | 4.74%
84 | OC1CCN(c2ccnc(NCCc3ccccc3Cl)n2)C1 (stereo unspecified) | 39.3%
85 | Nc1cc2c(nn1)CCN(C(=O)c1ccc(Oc3cccnc3)cc1)C2 | 6.27%
86 | O=C(c1cc2c(s1)CCC2)N1CCN(c2cnccn2)CC1 | 1.5%
87 | O=C1CC(c2ccccc2)C2(CCN(CC3CC3)CC2)N1 (stereo unspecified) | -6.47%
88 | CCN1C(=O)C2(CCOCC2)c2cc(NC(=O)c3cnccn3)ccc21 | -2.98%
89 | O=C(NCCNC(=O)C1CCN(c2ncccn2)CC1)c1ccoc1 | -9.99%
90 | Cn1c(NCC(=O)N2CCCCC2)c(C#N)c(=O)n(C)c1=O | 5.83%
91 | CC(C)(C)c1nc(CN(Cc2cccs2)C2CCS(=O)(=O)C2)cs1 (stereo unspecified) | 16%
92 | Cc1cccc(CN2C[C@@H]3C[C@H](C(=O)NCc4cccnc4)[C@H](C2)O3)c1 | -5.98%

Row | Structure (SMILES) | cytotoxicity at 10 µM
93 | COC(=O)N1CCCCC1C(=O)N1CCN(c2ncccc2C)CC1 (stereo unspecified) | 3.37%
94 | CN1CCC(C)(CN(C)C(=O)c2ccc(CCC(C)(C)O)cc2)C1 (stereo unspecified) | -11.2%
95 | O=C1COc2c(cccc2C(=O)N2CCCC(n3cccn3)C2)N1 (stereo unspecified) | -13.8%
96 | Cc1nccn1-c1ccc(CNS(=O)(=O)N2CCCCC2C)cn1 (stereo unspecified) | -11%
97 | CS(=O)(=O)N(Cc1ccon1)c1ccc(F)cc1 | 2.24%
98 | Cc1oc(-c2cccc(F)c2F)nc1CN(CCO)C(C)C | -15.2%
99 | Cc1cccc(C2CCCN(C(=O)c3ccncc3)C2)n1 (stereo unspecified) | 2.97%
100 | CC(C)c1nccn1C1CCCN(C(=O)c2ccc3[nH]cnc3c2)C1 (stereo unspecified) | -8.24%
101 | CNc1cc(C)nc(N2CCC3(CC2)[C@H](O)C[C@@H]3OC)n1 | -6.72%
102 | CSc1ccsc1C(=O)NC(C)c1ccc2c(c1)CCC(=O)N2 (stereo unspecified) | 1.28%
103 | CN(Cc1nc(Cc2cccc(C(F)(F)F)c2)no1)CC1CCCCO1 (stereo unspecified) | 3.64%
104 | Cc1ncnc(NCCCN2CCCCC2CO)c1C (stereo unspecified) | -2.35%
105 | Cc1cc(N2CCOC(c3ccc(C(N)=O)cn3)C2)ncn1 (stereo unspecified) | 5.45%
106 | CC(C)n1cnnc1Cn1ccc2ncccc2c1=O | 0.86%
107 | N#CC1(C(=O)N2CCOC(c3ccc(Cl)cc3)C2)CCCC1 (stereo unspecified) | 1.36%
108 | CC(C)=CCN1CCC2(CC1)CC(=O)N(Cc1cc(F)cc(F)c1)C2 | 0.308%
109 | CCC(NC(=O)NCC(=O)NC(C)C)c1cc(F)ccc1F (stereo unspecified) | 0.447%
110 | COc1cc(F)c(C(=O)NCc2cc(C)on2)c(F)c1 | -0.376%
111 | CC(=O)N1C[C@H](NC(=O)c2ccnc(N)c2)[C@@H](C(C)C)C1 | 8.64%
